Activity calls are given as the source filed them. No cut-off for these calls is given here.
Legend:
[1] = molecular target: Bromodomain-containing protein 8 (Homo sapiens, UniProt Q9H0E9); experiment: Binding affinity to BRD8 bromodomain (unknown origin) incubated for 60 mins by TR-FRET assay
[2] = AUC (0 to 24 hrs) in human patient with progression lymphoma at 300 mg,po QD and measured after 24 hrs; assay type: ADME; set-up: time 24 hrs, dose 300 mg, route po; settings: in vivo
In short: (§1)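 Phase I trial in patients with hematologic malignancies, oral dosing once daily with escalating cohorts; values are from the 300 mg dose on day 14. AUC0-24 was taken as exposure over 24 h. Apparent clearance was calculated as Dose/AUC0-24.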

[3] = Oral bioavailability in rat at 5 mg/kg; assay type: ADME, organism-based; settings: in vivo
[4] = Toxicity in rat assessed as GI mucosal atrophy at 2 to 20 mg/kg,po QD consecutive for 14 days followed by 2 weeks recovery period; assay type: organism-based; settings: in vivo, 336 h, dose 2-20 mg/kg, time 14 day
In short: (§2)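 Oral suspension given once daily for 14 consecutive days (rat 2, 6, 20 mg/kg; dog 2, 4, 6 mg/kg) in dose range-finding and GLP repeat-dose studies, GLP arms with an added 2-week recovery period; histopathology and clinical pathology findings recorded.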

[5] = Toxicity against BALB/c mouse plasma xenografted with human MV4-11 cells assessed as body weight loss at 60 mg/kg,po QD for 28 days; assay type: organism-based; settings: in vivo, 672 h, time 28 day
In short: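 Body weight change (%) followed in MV-4-11 AML mouse xenograft during 28 days of oral single-agent dosing (30 mg/kg once or twice daily, 60 mg/kg once daily), vehicle PO BID as control.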

[6] = molecular target: SWI/SNF-related matrix-associated actin-dependent regulator of chromatin subfamily A member 4 (Homo sapiens, UniProt P51532); experiment: Binding affinity to BRG1 bromodomain (unknown origin) incubated for 60 mins by TR-FRET assay
[7] = Cmax in rat at 5 mg/kg,po; assay type: ADME, organism-based; set-up: dose 5 mg/kg, route po; settings: in vivo
[8] = Half life in dog plasma at 0.5 mg/kg,iv; assay type: ADME, organism-based, Canis lupus familiaris
[9] = Unbound AUC in dog at 2.5 mg/kg,po; assay type: ADME, organism-based, Canis lupus familiaris; settings: in vivo
MV4-11 = experiment: In vivo inhibition of BRD4 in human MV4-11 cells xenografted in BALB/c mouse assessed as reduction in cellular MYC mRNA expression level in tumor at 15 mg/kg,sc BID and measured for 8 to 12 hrs by PCR anlaysis; assay type: functional, organism-based; settings: time 8-12 hrs
In short: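 Pharmacodynamic study in MV-4-11 AML mouse xenograft. Dosing was 15 mg/kg subcutaneous twice daily. At 4, 8 and 12 h after the second dose, MYC mRNA was measured against vehicle, and compound levels were measured in plasma and tumor. Free plasma concentration was estimated alongside total levels.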

[10] = Toxicity in rat assessed as GI mucosal ulceration at 2 to 20 mg/kg,po QD consecutive for 14 days followed by 2 weeks recovery period; assay type: organism-based; settings: in vivo, 336 h, dose 2-20 mg/kg, time 14 day; in short: as §2
[11] = Half life in rat plasma at 1 mg/kg,iv; assay type: ADME, organism-based
[12] = Apparent oral clearance in human patient with progression lymphoma at 300 mg,po QD consecutively for 14 days; assay type: ADME; settings: in vivo, 336 h, time 14 day; in short: as §1
[13] = Protein binding in dog plasma; assay type: ADME, cell-free, Canis lupus familiaris; settings: read-out: PPB (converted)
[14] = Toxicity in rat assessed as GI mucosal erosion at 2 to 20 mg/kg,po QD consecutive for 14 days followed by 2 weeks recovery period; assay type: organism-based; settings: in vivo, 336 h, dose 2-20 mg/kg, time 14 day; in short: as §2
[15] = AUC (0 to infinity) in dog at 2.5 mg/kg,po; assay type: ADME, organism-based, Canis lupus familiaris; set-up: dose 2.5 mg/kg, route po; settings: in vivo
[16] = molecular target: T1, ATPase family AAA domain-containing protein 2 (Homo sapiens, UniProt Q6PL18); experiment: Displacement of biotinylated JQ1 from ATAD2 bromodomain (unknown origin) incubated for 20 mins by AlphaLISA assay
T1 sequence (Q6PL18 whole entry): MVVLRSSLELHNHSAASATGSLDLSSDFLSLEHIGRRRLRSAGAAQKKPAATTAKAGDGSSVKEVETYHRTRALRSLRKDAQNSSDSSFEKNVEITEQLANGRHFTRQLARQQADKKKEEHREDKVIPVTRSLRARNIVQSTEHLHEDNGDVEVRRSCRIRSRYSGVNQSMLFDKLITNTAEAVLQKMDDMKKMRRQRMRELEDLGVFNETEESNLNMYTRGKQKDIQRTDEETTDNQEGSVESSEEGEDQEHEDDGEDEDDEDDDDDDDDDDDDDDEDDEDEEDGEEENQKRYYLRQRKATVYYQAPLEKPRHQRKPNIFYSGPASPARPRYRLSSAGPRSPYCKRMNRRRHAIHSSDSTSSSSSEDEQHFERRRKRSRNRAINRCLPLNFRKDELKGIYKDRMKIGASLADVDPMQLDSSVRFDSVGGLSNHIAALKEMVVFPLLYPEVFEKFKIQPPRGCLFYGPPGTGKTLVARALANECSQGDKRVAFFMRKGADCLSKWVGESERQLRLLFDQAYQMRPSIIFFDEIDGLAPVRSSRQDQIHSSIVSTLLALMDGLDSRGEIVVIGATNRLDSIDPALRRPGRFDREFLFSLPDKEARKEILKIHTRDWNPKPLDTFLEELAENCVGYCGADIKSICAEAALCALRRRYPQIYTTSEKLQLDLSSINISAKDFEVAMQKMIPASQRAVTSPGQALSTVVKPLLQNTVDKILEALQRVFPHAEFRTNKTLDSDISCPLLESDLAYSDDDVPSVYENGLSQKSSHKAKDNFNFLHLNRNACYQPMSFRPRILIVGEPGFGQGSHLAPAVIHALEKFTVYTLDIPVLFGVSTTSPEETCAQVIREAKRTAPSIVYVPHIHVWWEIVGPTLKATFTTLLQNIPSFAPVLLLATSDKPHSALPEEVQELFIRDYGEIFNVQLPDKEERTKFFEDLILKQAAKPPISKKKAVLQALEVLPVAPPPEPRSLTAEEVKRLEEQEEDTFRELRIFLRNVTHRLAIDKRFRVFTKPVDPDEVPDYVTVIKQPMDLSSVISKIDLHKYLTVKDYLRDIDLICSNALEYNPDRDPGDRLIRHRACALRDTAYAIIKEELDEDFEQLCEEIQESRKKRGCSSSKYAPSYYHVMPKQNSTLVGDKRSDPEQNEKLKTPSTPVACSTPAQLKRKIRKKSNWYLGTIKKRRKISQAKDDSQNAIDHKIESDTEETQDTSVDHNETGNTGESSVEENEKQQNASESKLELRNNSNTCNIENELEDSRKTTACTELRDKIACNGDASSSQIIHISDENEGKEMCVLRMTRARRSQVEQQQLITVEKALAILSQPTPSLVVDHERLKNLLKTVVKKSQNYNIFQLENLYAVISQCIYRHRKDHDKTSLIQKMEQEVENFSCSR

[17] = Toxicity in dog assessed as GI mucosal erosion at 2 to 6 mg/kg,po QD consecutive for 14 days followed by 2 weeks recovery period; assay type: organism-based, Canis lupus familiaris; settings: in vivo, 336 h, dose 2-6 mg/kg, time 14 day; in short: as §2
[18] = Half life in human patient with progression lymphoma at 300 mg,po QD consecutively for 14 days; assay type: ADME; settings: in vivo, time 14 day
[19] = Intrinsic clearance in human liver microsomes; assay type: ADME, Microsome; settings: read-out: CLH
[20] = Intrinsic clearance in mouse liver microsomes; assay type: ADME, Microsome; settings: read-out: CLH

SWI/SNF-related matrix-associated actin-dependent regulator of chromatin subfamily A member 4, sequence (P51532 whole entry): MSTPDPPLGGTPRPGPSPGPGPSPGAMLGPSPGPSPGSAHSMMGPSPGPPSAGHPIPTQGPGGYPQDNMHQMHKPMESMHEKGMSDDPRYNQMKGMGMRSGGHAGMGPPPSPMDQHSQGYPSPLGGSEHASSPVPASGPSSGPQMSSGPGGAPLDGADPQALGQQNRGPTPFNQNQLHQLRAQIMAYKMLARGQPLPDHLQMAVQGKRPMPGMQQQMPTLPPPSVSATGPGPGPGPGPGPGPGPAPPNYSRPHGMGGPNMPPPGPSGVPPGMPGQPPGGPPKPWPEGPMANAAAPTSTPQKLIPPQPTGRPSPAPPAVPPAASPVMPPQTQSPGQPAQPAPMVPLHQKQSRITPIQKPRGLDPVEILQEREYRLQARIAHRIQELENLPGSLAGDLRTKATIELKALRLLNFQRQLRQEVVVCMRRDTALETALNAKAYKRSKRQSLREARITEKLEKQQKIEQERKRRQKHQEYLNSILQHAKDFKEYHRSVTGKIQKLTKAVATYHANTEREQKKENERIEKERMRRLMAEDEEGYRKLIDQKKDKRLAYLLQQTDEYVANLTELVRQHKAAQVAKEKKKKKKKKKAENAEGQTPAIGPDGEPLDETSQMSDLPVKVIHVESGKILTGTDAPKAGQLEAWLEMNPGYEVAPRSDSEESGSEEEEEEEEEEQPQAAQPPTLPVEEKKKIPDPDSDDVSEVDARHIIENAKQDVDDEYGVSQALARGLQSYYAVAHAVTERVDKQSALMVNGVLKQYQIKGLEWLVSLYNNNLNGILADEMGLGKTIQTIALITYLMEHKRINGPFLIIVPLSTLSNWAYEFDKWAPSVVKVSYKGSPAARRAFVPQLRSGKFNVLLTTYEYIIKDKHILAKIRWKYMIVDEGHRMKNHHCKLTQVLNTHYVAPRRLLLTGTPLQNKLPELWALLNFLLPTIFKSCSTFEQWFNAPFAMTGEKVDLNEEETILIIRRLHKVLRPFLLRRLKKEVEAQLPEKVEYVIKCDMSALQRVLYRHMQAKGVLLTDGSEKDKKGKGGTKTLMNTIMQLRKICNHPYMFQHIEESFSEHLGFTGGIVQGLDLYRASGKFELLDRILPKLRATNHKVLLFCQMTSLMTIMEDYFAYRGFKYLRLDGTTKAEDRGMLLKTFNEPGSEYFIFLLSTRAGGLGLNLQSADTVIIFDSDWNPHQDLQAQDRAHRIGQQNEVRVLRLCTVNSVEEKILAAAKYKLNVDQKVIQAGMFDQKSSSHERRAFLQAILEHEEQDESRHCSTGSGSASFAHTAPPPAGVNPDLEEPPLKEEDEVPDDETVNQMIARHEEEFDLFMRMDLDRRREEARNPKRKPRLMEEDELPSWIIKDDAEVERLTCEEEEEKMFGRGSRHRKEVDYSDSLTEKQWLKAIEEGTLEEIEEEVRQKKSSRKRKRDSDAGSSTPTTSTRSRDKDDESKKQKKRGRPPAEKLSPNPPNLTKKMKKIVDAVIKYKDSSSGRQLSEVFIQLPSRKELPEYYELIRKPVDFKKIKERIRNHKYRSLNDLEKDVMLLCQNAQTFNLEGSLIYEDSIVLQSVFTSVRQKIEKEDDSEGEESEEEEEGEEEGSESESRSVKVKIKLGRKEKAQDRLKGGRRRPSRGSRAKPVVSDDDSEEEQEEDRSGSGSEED
Bromodomain-containing protein 8, sequence (Q9H0E9 whole entry): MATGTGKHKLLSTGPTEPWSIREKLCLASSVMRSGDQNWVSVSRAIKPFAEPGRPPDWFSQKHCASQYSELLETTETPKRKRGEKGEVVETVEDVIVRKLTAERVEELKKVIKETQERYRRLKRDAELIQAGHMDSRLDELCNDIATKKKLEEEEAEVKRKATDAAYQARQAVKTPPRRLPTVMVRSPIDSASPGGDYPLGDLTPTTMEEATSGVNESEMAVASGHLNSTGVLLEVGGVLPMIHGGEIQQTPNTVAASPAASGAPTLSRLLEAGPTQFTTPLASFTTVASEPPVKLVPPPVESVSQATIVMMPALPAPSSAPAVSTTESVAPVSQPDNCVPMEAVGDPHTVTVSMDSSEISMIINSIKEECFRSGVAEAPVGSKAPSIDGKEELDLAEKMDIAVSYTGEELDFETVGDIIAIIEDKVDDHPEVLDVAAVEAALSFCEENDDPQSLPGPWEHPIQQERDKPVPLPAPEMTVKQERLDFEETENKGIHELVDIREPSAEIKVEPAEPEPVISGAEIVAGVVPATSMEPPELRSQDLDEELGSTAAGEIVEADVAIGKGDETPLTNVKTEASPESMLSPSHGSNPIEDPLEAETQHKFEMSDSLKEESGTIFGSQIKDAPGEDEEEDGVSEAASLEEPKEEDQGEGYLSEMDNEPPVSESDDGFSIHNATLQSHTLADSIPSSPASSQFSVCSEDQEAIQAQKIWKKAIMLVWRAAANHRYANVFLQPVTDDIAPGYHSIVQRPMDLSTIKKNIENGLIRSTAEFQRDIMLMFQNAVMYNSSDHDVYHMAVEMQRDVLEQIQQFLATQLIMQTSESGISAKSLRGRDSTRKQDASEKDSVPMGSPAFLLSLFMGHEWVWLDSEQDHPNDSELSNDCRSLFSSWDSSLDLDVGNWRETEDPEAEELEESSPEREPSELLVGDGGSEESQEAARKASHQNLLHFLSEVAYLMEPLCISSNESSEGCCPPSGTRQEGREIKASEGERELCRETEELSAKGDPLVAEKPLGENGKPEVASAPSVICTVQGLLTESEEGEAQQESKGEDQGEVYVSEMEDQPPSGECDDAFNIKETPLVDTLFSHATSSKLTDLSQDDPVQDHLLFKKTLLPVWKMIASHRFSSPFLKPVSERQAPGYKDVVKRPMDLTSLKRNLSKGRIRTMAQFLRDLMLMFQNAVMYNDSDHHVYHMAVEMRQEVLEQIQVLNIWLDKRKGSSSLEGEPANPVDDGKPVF

Cc1noc2c1-c1ccccc1C(c1ccc(Cl)cc1)=N[C@H]2CC(N)=O [PELABRESIB]
IC50 [1]: > 15 µM | AUC at 24 h [2]: 49 µM·h | bioavailability [3]: 76% | Activity [4]: Toxic | Activity [5]: Non-Toxic | IC50 [6]: > 20 µM | Cmax [7]: 1800 nM | half-life [8]: 9 h | fAUC [9]: 1.1 µM·h | inhibition (MV4-11): inactive | Activity [10]: Toxic | half-life [11]: 0.93 h | CL/F [12]: 21 L/h | fraction unbound [13]: 0.04 | Activity [14]: Toxic | AUC(0-inf) [15]: 28 µM·h | IC50 [16]: > 80 µM | Activity [17]: Toxic | half-life [18]: 23 h | predicted hepatic clearance [19]: 10 mL/min/kg | predicted hepatic clearance [20]: 30 mL/min/kg

— ChEMBL document CHEMBL5252513, “Identification of a Benzoisoxazoloazepine Inhibitor (CPI-0610) of the Bromodomain and Extra-Terminal (BET) Family as a Candidate for Human Clinical Trials” (J Med Chem, 2016)
